Assay results: ChEMBL document CHEMBL4014339, “Discovery of 1,4-Benzodiazepine-2,5-dione (BZD) Derivatives as Dual Nucleotide Binding Oligomerization Domain Containing 1/2 (NOD1/NOD2) Antagonists Sensitizing Paclitaxel (PTX) To Suppress Lewis Lung Carcinoma (LLC) Growth in Vivo” (J Med Chem, 2017)

Experiments:
Assay type in all cases: cell-based
[1] = biological target: T1, Nucleotide-binding oligomerization domain-containing protein 2 (Homo sapiens, UniProt Q9HC29); assay: Antagonist activity at human NOD2 expressed in HEK-Blue cells assessed as inhibition of MDP-stimulated cell activation at 10 uM preincubated for 3 hrs followed by MDP addition measured after 20 hrs by SEAP reporter gene assay
T1 sequence (Q9HC29 whole entry, the tested form may be a part): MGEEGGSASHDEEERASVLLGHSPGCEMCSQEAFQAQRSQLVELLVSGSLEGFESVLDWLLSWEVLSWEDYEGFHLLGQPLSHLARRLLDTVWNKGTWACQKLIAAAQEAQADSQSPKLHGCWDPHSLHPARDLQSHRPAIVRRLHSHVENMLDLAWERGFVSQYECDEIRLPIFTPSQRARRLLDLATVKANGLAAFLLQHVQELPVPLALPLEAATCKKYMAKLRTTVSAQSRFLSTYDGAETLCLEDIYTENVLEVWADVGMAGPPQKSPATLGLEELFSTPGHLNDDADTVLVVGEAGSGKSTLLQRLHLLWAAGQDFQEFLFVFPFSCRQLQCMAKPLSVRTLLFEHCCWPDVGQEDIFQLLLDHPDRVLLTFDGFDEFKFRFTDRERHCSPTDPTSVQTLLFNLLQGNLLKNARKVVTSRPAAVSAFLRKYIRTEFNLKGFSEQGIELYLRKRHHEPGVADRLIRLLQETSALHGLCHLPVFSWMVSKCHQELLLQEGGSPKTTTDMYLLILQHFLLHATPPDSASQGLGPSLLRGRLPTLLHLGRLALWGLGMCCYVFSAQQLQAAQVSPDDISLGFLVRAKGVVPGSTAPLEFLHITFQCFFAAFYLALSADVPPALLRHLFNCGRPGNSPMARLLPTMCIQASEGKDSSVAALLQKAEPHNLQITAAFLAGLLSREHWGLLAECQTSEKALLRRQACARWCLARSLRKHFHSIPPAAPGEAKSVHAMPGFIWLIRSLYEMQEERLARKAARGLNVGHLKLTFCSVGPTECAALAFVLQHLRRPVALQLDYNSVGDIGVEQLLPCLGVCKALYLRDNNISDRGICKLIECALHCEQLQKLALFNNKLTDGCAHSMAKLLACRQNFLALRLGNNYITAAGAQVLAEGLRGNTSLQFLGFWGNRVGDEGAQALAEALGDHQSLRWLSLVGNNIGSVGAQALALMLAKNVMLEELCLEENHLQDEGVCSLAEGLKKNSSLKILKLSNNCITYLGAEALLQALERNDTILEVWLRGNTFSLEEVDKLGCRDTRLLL
Method in brief: (§1)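 HEK-Blue hNOD1 or hNOD2 cells preincubated with compound 3 h, then stimulated 20 h with C12-iE-DAP 50 ng/mL (NOD1) or MDP 100 ng/mL (NOD2); SEAP in supernatant quantified. Primary screen at 10 μM, hits repeated in triplicate; IC50 from dose-response, mean ± SD (n = 3), only for compounds reaching ≥50% inhibition at the screening concentration.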

[2] = biological target: T2, Nucleotide-binding oligomerization domain-containing protein 1 (Homo sapiens) (UniProt Q9Y239); assay: Antagonist activity at human NOD1 expressed in HEK-Blue cells assessed as inhibition of C12-iE-DAP-stimulated cell activation at 10 uM preincubated for 3 hrs followed by C12-iE-DAP addition measured after 20 hrs by SEAP reporter gene assay; method in brief: as §1
T2 sequence (whole entry): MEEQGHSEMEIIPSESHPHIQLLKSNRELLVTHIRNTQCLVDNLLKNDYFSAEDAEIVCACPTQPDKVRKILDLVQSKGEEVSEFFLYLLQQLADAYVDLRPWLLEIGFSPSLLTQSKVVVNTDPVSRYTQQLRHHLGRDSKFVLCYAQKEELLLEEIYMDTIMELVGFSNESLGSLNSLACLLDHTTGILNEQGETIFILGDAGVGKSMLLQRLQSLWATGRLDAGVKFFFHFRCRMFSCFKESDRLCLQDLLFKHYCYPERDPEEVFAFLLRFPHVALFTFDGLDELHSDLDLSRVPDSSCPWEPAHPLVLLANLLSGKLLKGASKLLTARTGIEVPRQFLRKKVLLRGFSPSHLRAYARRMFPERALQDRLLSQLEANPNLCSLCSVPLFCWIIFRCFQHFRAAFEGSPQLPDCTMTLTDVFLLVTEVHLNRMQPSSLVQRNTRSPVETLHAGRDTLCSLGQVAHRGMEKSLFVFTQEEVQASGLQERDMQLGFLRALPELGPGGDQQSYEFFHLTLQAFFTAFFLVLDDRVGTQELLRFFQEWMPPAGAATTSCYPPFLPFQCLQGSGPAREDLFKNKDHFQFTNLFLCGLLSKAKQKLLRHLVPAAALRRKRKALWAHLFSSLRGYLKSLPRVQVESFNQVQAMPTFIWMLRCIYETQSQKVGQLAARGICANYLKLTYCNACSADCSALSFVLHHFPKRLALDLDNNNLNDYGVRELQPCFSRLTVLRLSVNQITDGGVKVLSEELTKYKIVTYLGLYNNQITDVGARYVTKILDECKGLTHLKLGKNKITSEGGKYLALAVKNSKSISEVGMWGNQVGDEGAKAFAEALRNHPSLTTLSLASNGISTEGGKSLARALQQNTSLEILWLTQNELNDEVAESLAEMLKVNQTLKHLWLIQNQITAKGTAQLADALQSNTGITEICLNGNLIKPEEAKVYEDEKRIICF

[3] = biological target: T1, Nucleotide-binding oligomerization domain-containing protein 2; assay: Antagonist activity at human NOD2 expressed in HEK-Blue cells assessed as inhibition of MDP-stimulated cell activation at 5 uM preincubated for 3 hrs followed by MDP addition measured after 20 hrs by SEAP reporter gene assay
[4] = biological target: T2, Nucleotide-binding oligomerization domain-containing protein 1 (Homo sapiens); assay: Antagonist activity at human NOD1 expressed in HEK-blue cells assessed as inhibition of C12-iE-DAP-stimulated cell activation at 5 uM preincubated for 3 hrs followed by C12-iE-DAP addition measured after 20 hrs by SEAP reporter gene assay

inhibition [1]	inhibition [2]	inhibition [3]	inhibition [4]	Compound
1.25%	-7.88%	–	–	CCCCCCCNC(=O)CC[C@H]1NC(=O)c2cc(Cl)ccc2NC1=O
27.1%	22.6%	–	–	O=C(CC[C@H]1NC(=O)c2cc(N3CCOCC3)c(NC(=O)C3CC3)cc2NC1=O)NC1CCCc2ccccc21 (stereo partly drawn)
3.93%	–	–	–	CN(C)c1cccc(Oc2cc3c(cc2NC(=O)COCc2ccccc2)NC(=O)[C@@H](CCC(N)=O)NC3=O)c1
28.9%	38%	–	–	COC(=O)CC[C@H]1NC(=O)c2cc(Cl)ccc2NC1=O
-0.3%	6.34%	–	–	COC(=O)CC[C@H]1NC(=O)c2cc(Oc3cccc4ccccc34)c(NC(=O)C3CC3)cc2NC1=O
–	–	10.3%	29.3%	COC(=O)CC[C@@H]1NC(=O)c2cc(Oc3cccc(N(C)C)c3)c(NC(=O)COCc3ccc(F)cc3Cl)cc2NC1=O
1.87%	–	–	–	COC(=O)CCC1NC(=O)c2cc(Cl)ccc2N(C)C1=O (stereo not drawn)
15.7%	0.08%	15.7%	21.9%	COC(=O)CC[C@H]1NC(=O)c2cc(Oc3cccc(N(C)C)c3Cl)c(NC(=O)COCc3ccc(Cl)cc3)cc2NC1=O
–	-7.62%	–	–	CCN(CC)C(=O)CC[C@@H]1C(=O)N(CCC(C)C)c2cc(Cl)ccc2C(=O)N1C
–	–	31.6%	38%	CN(C)c1cccc(Oc2cc3c(cc2NC(=O)COCc2ccc(C(F)(F)F)cc2)NC(=O)CNC3=O)c1
23.8%	–	20.9%	-5.97%	COC(=O)CC[C@H]1NC(=O)c2cc(Oc3cccc(N(C)C)c3)c(NC(=O)COCc3ccccc3Cl)cc2NC1=O
-7.53%	–	–	–	CCN(CC)C(=O)CC[C@@H]1C(=O)Nc2cc(Cl)ccc2C(=O)N1C
27.7%	17%	–	–	CCCCCCCCCN1C(=O)[C@@H](CCC(=O)N[C@@H](C)C(N)=O)N(C)C(=O)c2ccc(Cl)cc21
0.22%	-9.85%	–	–	COC(=O)CC[C@H]1NC(=O)c2cc(Oc3ccccc3)c(NC(=O)Nc3ccc(F)cc3)cc2NC1=O
29.5%	22%	–	–	CCCCCCCCCN1C(=O)[C@@H](CCC(N)=O)N(C)C(=O)c2ccc(Cl)cc21
–	–	18%	22.2%	COC(=O)CC[C@H]1NC(=O)c2cc(Oc3cccc(N(C)C)c3)c(NC(=O)CCCc3ccccc3)cc2NC1=O
-1.87%	–	–	–	COC(=O)CC[C@@H]1C(=O)Nc2cc(Cl)ccc2C(=O)N1C
-3.92%	7.37%	–	–	CCCCCCCCCCCCNCC(=O)Nc1cc2c(cc1Oc1cccc(N(C)C)c1)C(=O)N[C@H](CCC(=O)OC)C(=O)N2
1.94%	–	–	–	CCN(CC)C(=O)CC[C@H]1NC(=O)c2cc(Oc3cccc4ccccc34)c(NC(=O)/C=C\c3ccc(F)cc3Cl)cc2NC1=O
76.6%	66.4%	–	–	COC(=O)CC[C@H]1NC(=O)c2cc(OC)c(NC(=O)c3ccc4ccccc4c3)cc2NC1=O
–	–	42.2%	33.4%	CN(C)c1cccc(Oc2cc3c(cc2NC(=O)COCc2ccccc2)NC(=O)[C@@H](CCC(=O)N2CCNCC2)NC3=O)c1
54.4%	73.8%	–	–	COC(=O)CC[C@H]1NC(=O)c2cc(Oc3ccc(C)c(C)c3)c(NC(=O)COCc3ccccc3)cc2NC1=O
91.9%	82.1%	–	–	C=CC(=O)Nc1cc2c(cc1Oc1cccc(N(C)C)c1)C(=O)N[C@H](CCC(=O)OC)C(=O)N2
–	18.5%	–	12.7%	CCCCCCCCCCCCCCCCCCNC(=O)CC[C@H]1NC(=O)c2cc(Oc3cccc(N(C)C)c3)c(NC(=O)COCc3ccccc3)cc2NC1=O
60.8%	76.5%	–	–	CCCCN(CCCC)c1cc2c(cc1NC(=O)/C=C/c1ccc(F)cc1Cl)NC(=O)[C@@H](CCC(=O)OC)NC2=O
-2.7%	2.54%	–	–	CCCCCCCCCCN1C(=O)C(CCC(=O)OC)NC(=O)c2cc(Cl)ccc21 (stereo not drawn)

inhibition [1]	inhibition [2]	inhibition [3]	inhibition [4]	Compound
54.8%	70.6%	–	–	NC(=O)CC[C@H]1NC(=O)c2cc(Oc3cccc4ccccc34)c(NC(=O)/C=C\c3ccc(F)cc3Cl)cc2NC1=O
-2.7%	-3.06%	–	–	COC(=O)CCC1NC(=O)c2cc(Cl)ccc2N(CC2CC2)C1=O (stereo not drawn)
27%	6.82%	–	–	COC(=O)CC[C@H]1NC(=O)c2cc(N3CCOCC3)c(NC(=O)C3CC3)cc2NC1=O
50.9%	13%	–	–	COC(=O)CC[C@H]1NC(=O)c2cc(N3CCOCC3)c(NC(=O)Cc3ccccc3)cc2NC1=O
28.7%	41.6%	–	–	NC(=O)CC[C@H]1NC(=O)c2cc(Oc3cccc4ccccc34)c(NC(=O)C3CC3)cc2NC1=O
-4.24%	-9.9%	–	–	COC(=O)CC[C@H]1NC(=O)c2cc(Oc3ccc(C)c(C)c3)c(NC(=O)C3CC3)cc2NC1=O
–	–	45.5%	36%	COC(=O)CC[C@H]1NC(=O)c2cc(Oc3cccc(N(C)C)c3)c(NC(=O)COCc3ccc(Cl)c(Cl)c3)cc2NC1=O
34.1%	31.3%	–	–	CCCCCCCCCN1C(=O)[C@@H](CCC(=O)OC)N(C)C(=O)c2ccc(Cl)cc21
-3.78%	–	–	–	Cc1ccc(Oc2cc3c(cc2NC(=O)C2CC2)NC(=O)[C@@H](CCC(=O)O)NC3=O)cc1C
-5.32%	–	–	–	COC(=O)CC[C@H]1NC(=O)c2cc(OC)c(NC(=O)c3cc(C(F)(F)F)cc(C(F)(F)F)c3)cc2NC1=O
–	–	24.8%	34.9%	COC(=O)CC[C@H]1NC(=O)c2cc(Oc3cccc(N(C)C)c3)c(NC(=O)COCc3ccoc3)cc2NC1=O
–	–	38.8%	21.7%	CN1CCN(C(=O)CC[C@H]2NC(=O)c3cc(Oc4cccc(N(C)C)c4)c(NC(=O)COCc4ccccc4)cc3NC2=O)CC1
7.9%	-0.69%	–	–	CCCCCCCCCCCCNC(=O)CC[C@H]1NC(=O)c2cc(N3CCOCC3)c(NC(=O)C3CC3)cc2NC1=O
–	–	38.6%	48.1%	COC(=O)CC[C@H]1NC(=O)c2cc(Oc3cccc(N(C)C)c3)c(NC(=O)COCc3ccsc3)cc2NC1=O
34.2%	37.9%	–	–	COC(=O)CC[C@H]1NC(=O)c2cc(Oc3cccc4ccccc34)c(NC(=O)/C=C\c3ccc(F)cc3Cl)cc2NC1=O
21.5%	-0.11%	–	–	CCN(CC)C(=O)CC[C@H]1NC(=O)c2cc(Cl)ccc2NC1=O
30.9%	54.8%	–	–	CCCCCCCCCN1C(=O)[C@@H](CCC(=O)NCc2cccnc2)N(C)C(=O)c2ccc(Cl)cc21
–	–	38.5%	43.3%	C=CCOCC(=O)Nc1cc2c(cc1Oc1cccc(N(C)C)c1)C(=O)N[C@H](CCC(=O)OC)C(=O)N2
7.76%	3.86%	–	–	O=C(O)CC[C@H]1NC(=O)c2cc(Oc3cccc4ccccc34)c(NC(=O)/C=C\c3ccc(F)cc3Cl)cc2NC1=O
17.8%	29.7%	–	–	CCCCCCCCCN1C(=O)[C@@H](CCC(=O)N2CCOCC2)N(C)C(=O)c2ccc(Cl)cc21
–	–	29.8%	42.4%	COC(=O)CC[C@H]1NC(=O)c2cc(Oc3ccccc3)c(NC(=O)COCc3ccc(C(F)(F)F)cc3)cc2NC1=O
-2.95%	–	–	–	O=C(CC[C@H]1NC(=O)c2cc(N3CCOCC3)c(NC(=O)C3CC3)cc2NC1=O)NCCC1=CCCCC1
–	–	34.5%	46.1%	CCCNC(=O)CC[C@@H]1NC(=O)c2cc(Oc3cccc(N(C)C)c3)c(NC(=O)COCc3ccccc3)cc2NC1=O
-7.93%	-6.29%	–	–	CCCCN(CCCC)c1cc2c(cc1NC(C)=O)NC(=O)[C@@H](CCC(=O)OC)NC2=O
1.38%	-8.85%	–	–	CCN(CC)C(=O)CC[C@@H]1C(=O)N(CC2CC2)c2cc(Cl)ccc2C(=O)N1C
–	–	30.9%	59.5%	COC(=O)CC[C@H]1NC(=O)c2cc(Oc3cccc(N(C)C)c3)c(NC(=O)COCc3ccc(Cl)cc3Cl)cc2NC1=O
